Measured values taken from ChEMBL document CHEMBL4251599, “Synthesis and biological evaluation of coumarin derivatives containing imidazole skeleton as potential antibacterial agents” (Eur J Med Chem, 2018).
Converted amounts (≈) assume the structure as drawn.

What was measured:
Type in all cases: functional
Flavobacterium columnare [1] = assay: Antibacterial activity against Flavobacterium columnare FC-G1 after 24 hrs by two fold serial dilution method; conditions: FC-G1, 24 h
Outline: (§1)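 Broth two-fold serial dilution per CLSI, in nutrient broth. Inoculum from 24 h cultures at 28 ± 1 °C, adjusted in saline to 1×10^7-2×10^7 cfu/mL, then diluted to 1×10^5-2×10^5 cfu/mL. Test range 256 down to 0.50 µM and lower. Tubes held 24 h at 28 ± 1 °C. MIC read visually. Enrofloxacin and norfloxacin served as standards.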

Escherichia coli [2] = assay: Antibacterial activity against Escherichia coli ATCC 35150 after 24 hrs by two fold serial dilution method; conditions: ATCC 35150, 24 h; outline: as §1
Streptococcus agalactiae [3] = assay: Antibacterial activity against Streptococcus agalactiae WB1445 after 24 hrs by two fold serial dilution method; conditions: WB1445, 24 h; outline: as §1
Staphylococcus aureus [4] = assay: Antibacterial activity against Staphylococcus aureus ATCC 29213 after 24 hrs by two fold serial dilution method; conditions: ATCC 29213, 24 h; outline: as §1
Flavobacterium columnare [5] = assay: Bactericidal activity against Flavobacterium columnare FC-G1 incubated for 24 hrs followed by re-plating on nutrient agar and measured after overnight incubation by two fold serial dilution method; conditions: FC-G1, 24 h
Outline: (§2)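 After the MIC read, 100 µl from every tube without visible growth was spread on nutrient agar lacking compound. Plates were incubated overnight at 28 ± 1 °C. MBC was taken as the lowest concentration killing >99.9% of the initial population, seen as no growth on agar.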

Escherichia coli [6] = assay: Bactericidal activity against Escherichia coli ATCC 35150 incubated for 24 hrs followed by re-plating on nutrient agar and measured after overnight incubation by two fold serial dilution method; conditions: ATCC 35150, 24 h; outline: as §2
Streptococcus agalactiae [7] = assay: Bactericidal activity against Streptococcus agalactiae WB1445 incubated for 24 hrs followed by re-plating on nutrient agar and measured after overnight incubation by two fold serial dilution method; conditions: WB1445, 24 h; outline: as §2
Staphylococcus aureus [8] = assay: Bactericidal activity against Staphylococcus aureus ATCC 29213 incubated for 24 hrs followed by re-plating on nutrient agar and measured after overnight incubation by two fold serial dilution method; conditions: ATCC 29213, 24 h; outline: as §2

Compound | MIC (Flavobacterium columnare [1]) [µM] | MIC (Escherichia coli [2]) [µM] | MIC (Streptococcus agalactiae [3]) [µM] | MIC (Staphylococcus aureus [4]) [µM] | MBC (Flavobacterium columnare [5]) [µM] | MBC (Escherichia coli [6]) [µM] | MBC (Streptococcus agalactiae [7]) [µM] | MBC (Staphylococcus aureus [8]) [µM]
O=c1ccc2ccc(OCCn3ccnc3)cc2o1 | > 256 | 128 (≈ 32.8 µg/mL) | > 256 | > 256 | > 256 | 256 (≈ 65.6 µg/mL) | > 256 | > 256
O=c1ccc2ccc(OCCCCCCn3ccnc3-c3ccccc3)cc2o1 | > 256 | > 256 | > 256 | > 256 | > 256 | > 256 | > 256 | > 256
O=c1ccc2ccc(OCCCCCCCCn3cccn3)cc2o1 | > 256 |  | > 256 |  | > 256 |  | > 256 | 
Cc1cc(=O)oc2cc(OCCCCCCCCn3ccnc3C)ccc12 | 4 (≈ 1.47 µg/mL) | > 256 | 16 (≈ 5.9 µg/mL) | 64 (≈ 23.6 µg/mL) | 8 (≈ 2.95 µg/mL) | > 256 | 16 (≈ 5.9 µg/mL) | 256 (≈ 94.3 µg/mL)
O=c1ccc2ccc(OCCBr)cc2o1 | > 256 | > 256 | > 256 | > 256 | > 256 | > 256 | > 256 | > 256
Cc1cn(CCOc2ccc3ccc(=O)oc3c2)cn1 | > 256 | 16 (≈ 4.32 µg/mL) | > 256 | > 256 | > 256 | 64 (≈ 17.3 µg/mL) | > 256 | > 256
O=c1ccc2ccc(OCCn3ccnc3-c3ccccc3)cc2o1 | > 256 | 128 (≈ 42.5 µg/mL) | > 256 | > 256 | > 256 | 512 (≈ 170 µg/mL) | > 256 | > 256
O=c1ccc2ccc(OCCCCCCn3ccnc3)cc2o1 | 64 (≈ 20 µg/mL) | 32 (≈ 10 µg/mL) | > 256 | 64 (≈ 20 µg/mL) | 128 (≈ 40 µg/mL) | 64 (≈ 20 µg/mL) | > 256 | 64 (≈ 20 µg/mL)
Cc1nccn1CCOc1ccc2ccc(=O)oc2c1 | > 256 | 64 (≈ 17.3 µg/mL) | > 256 | > 256 | > 256 | 256 (≈ 69.2 µg/mL) | > 256 | > 256
Cc1cc(=O)oc2cc(OCCCCCCCCn3cnc4ccccc43)ccc12 | 16 (≈ 6.47 µg/mL) | > 256 | 32 (≈ 12.9 µg/mL) | 32 (≈ 12.9 µg/mL) | 64 (≈ 25.9 µg/mL) | > 256 | 64 (≈ 25.9 µg/mL) | 256 (≈ 104 µg/mL)
O=c1ccc2ccc(OCCn3cnc4ccccc43)cc2o1 | > 256 | 128 (≈ 39.2 µg/mL) | > 256 | 64 (≈ 19.6 µg/mL) | > 256 | 256 (≈ 78.4 µg/mL) | > 256 | 256 (≈ 78.4 µg/mL)
O=c1ccc2ccc(OCCCCCCn3cnc4ccccc43)cc2o1 | 32 (≈ 11.6 µg/mL) | > 256 | 32 (≈ 11.6 µg/mL) | 32 (≈ 11.6 µg/mL) | 128 (≈ 46.4 µg/mL) | > 256 | 128 (≈ 46.4 µg/mL) | 256 (≈ 92.8 µg/mL)
Cc1cc(=O)oc2cc(OCCCCCCCCn3ccnc3)ccc12 | 4 (≈ 1.42 µg/mL) | > 256 | 8 (≈ 2.84 µg/mL) | 64 (≈ 22.7 µg/mL) | 16 (≈ 5.67 µg/mL) | > 256 | 16 (≈ 5.67 µg/mL) | 256 (≈ 90.7 µg/mL)
O=c1ccc2ccc(OCCCCBr)cc2o1 | > 256 | > 256 | > 256 | > 256 | > 256 | > 256 | > 256 | > 256
O=c1ccc2ccc(OCCCCCCCCCCBr)cc2o1 | > 256 | > 256 | > 256 | > 256 | > 256 | > 256 | > 256 | > 256
Cc1cn(CCCCCCCCOc2ccc3c(C)cc(=O)oc3c2)cn1 | 8 (≈ 2.95 µg/mL) | > 256 | 8 (≈ 2.95 µg/mL) | 32 (≈ 11.8 µg/mL) | 16 (≈ 5.9 µg/mL) | > 256 | 32 (≈ 11.8 µg/mL) | 256 (≈ 94.3 µg/mL)

Compound | MIC (Flavobacterium columnare [1]) [µM] | MIC (Escherichia coli [2]) [µM] | MIC (Streptococcus agalactiae [3]) [µM] | MIC (Staphylococcus aureus [4]) [µM] | MBC (Flavobacterium columnare [5]) [µM] | MBC (Escherichia coli [6]) [µM] | MBC (Streptococcus agalactiae [7]) [µM] | MBC (Staphylococcus aureus [8]) [µM]
Cc1cn(CCCCOc2ccc3ccc(=O)oc3c2)cn1 | > 256 | 16 (≈ 4.77 µg/mL) | > 256 | > 256 | > 256 | 32 (≈ 9.55 µg/mL) | > 256 | > 256
O=c1ccc2ccc(OCCCCCCCCn3cnc4ccccc43)cc2o1 | 8 (≈ 3.12 µg/mL) | > 256 | 256 (≈ 100 µg/mL) | 32 (≈ 12.5 µg/mL) | 32 (≈ 12.5 µg/mL) | > 256 | 512 (≈ 200 µg/mL) | 128 (≈ 50 µg/mL)
O=c1ccc2ccc(OCCCCn3ccnc3-c3ccccc3)cc2o1 | > 256 | 32 (≈ 11.5 µg/mL) | > 256 | > 256 | > 256 | 128 (≈ 46.1 µg/mL) | > 256 | > 256
O=c1ccc2ccc(OCCCCCCCCN3CCCCC3)cc2o1 | > 256 |  | > 256 |  | > 256 |  | > 256 | 
O=c1ccc2ccc(OCCCCn3ccnc3)cc2o1 | > 256 | 128 (≈ 36.4 µg/mL) | > 256 | 64 (≈ 18.2 µg/mL) | > 256 | 256 (≈ 72.8 µg/mL) | > 256 | 256 (≈ 72.8 µg/mL)
Cc1cc(=O)oc2cc(OCCCCCCCCn3cncn3)ccc12 | 16 (≈ 5.69 µg/mL) | > 256 | 32 (≈ 11.4 µg/mL) | 32 (≈ 11.4 µg/mL) | 64 (≈ 22.7 µg/mL) | > 256 | 64 (≈ 22.7 µg/mL) | 256 (≈ 91 µg/mL)
O=c1ccc2ccc(OCCCCn3cnc4ccccc43)cc2o1 | > 256 | 8 (≈ 2.68 µg/mL) | > 256 | 32 (≈ 10.7 µg/mL) | > 256 | 64 (≈ 21.4 µg/mL) | > 256 | 256 (≈ 85.6 µg/mL)
O=c1ccc2ccc(OCCCCCCCCN3CCNCC3)cc2o1 | > 256 |  | > 256 |  | > 256 |  | > 256 | 
O=c1ccc2ccc(OCCCCCCCCn3ccnc3-c3ccccc3)cc2o1 | > 256 | > 256 | > 256 | > 256 | > 256 | > 256 | > 256 | > 256
O=c1ccc2ccc(OCCCCCCCCBr)cc2o1 | > 256 | > 256 | > 256 | > 256 | > 256 | > 256 | > 256 | > 256
Cc1cc(=O)oc2cc(OCCCCCCCCBr)ccc12 | > 256 | > 256 | > 256 | > 256 | > 256 | > 256 | > 256 | > 256
O=c1ccc2ccc(OCCCCCCBr)cc2o1 | > 256 | > 256 | > 256 | > 256 | > 256 | > 256 | > 256 | > 256
NCCCCCCCCOc1ccc2ccc(=O)oc2c1 | > 256 |  | > 256 |  | > 256 |  | > 256 | 
CCN1CCN(c2cc3c(cc2F)c(=O)c(C(=O)O)cn3C2CC2)CC1 [ENROFLOXACIN] | 2 (≈ 0.719 µg/mL) | 1 (≈ 0.359 µg/mL) | 8 (≈ 2.88 µg/mL) | 2 (≈ 0.719 µg/mL) | 2 (≈ 0.719 µg/mL) | 2 (≈ 0.719 µg/mL) | 16 (≈ 5.75 µg/mL) | 4 (≈ 1.44 µg/mL)
CCn1cc(C(=O)O)c(=O)c2cc(F)c(N3CCNCC3)cc21 [NORFLOXACIN] | 32 (≈ 10.2 µg/mL) | 1 (≈ 0.319 µg/mL) | 64 (≈ 20.4 µg/mL) | 32 (≈ 10.2 µg/mL) | 128 (≈ 40.9 µg/mL) | 2 (≈ 0.639 µg/mL) | 128 (≈ 40.9 µg/mL) | 64 (≈ 20.4 µg/mL)
